Source: PubChem
MrgX1 allo act = positive allosteric modulators of MrgX1, primary screen, HEK293 cells, Fluo-4 calcium flux | AID 588675, 2011 | 0.63% of 310,000 active | B-score at 10 µM | FDSS; stronger effect = higher value | Mas-related G-protein coupled receptor member X1 (Homo sapiens), Q96LB2;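 active = plate-corrected calcium response at least 3 library SD above typical, normal starting fluorescence, not activating the receptor alone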;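 also: compound read alongside a low EC10 to EC30 dose of BAM8-22 agonist; peak minus trough fluorescence over baseline measured at the second addition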
Target sequence (Q96LB2 whole entry, looked up): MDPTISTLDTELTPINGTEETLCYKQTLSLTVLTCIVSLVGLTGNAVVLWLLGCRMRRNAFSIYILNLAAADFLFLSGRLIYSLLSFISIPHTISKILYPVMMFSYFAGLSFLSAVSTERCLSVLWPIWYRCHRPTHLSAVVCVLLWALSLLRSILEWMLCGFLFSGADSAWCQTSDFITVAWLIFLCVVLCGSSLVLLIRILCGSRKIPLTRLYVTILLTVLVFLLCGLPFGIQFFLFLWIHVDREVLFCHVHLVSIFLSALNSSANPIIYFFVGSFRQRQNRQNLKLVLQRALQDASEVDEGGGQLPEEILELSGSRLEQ
MrgX1 ag = agonists of human MrgX1 receptor, primary screen, HEK293 cells, Fluo-4 calcium flux | B-score at 10 µM | 0.44% of 310,000 active | Mas-related G-protein coupled receptor member X1 (Homo sapiens), Q96LB2 | Fluo-4 calcium fluorescence, agonist mode; stronger effect = higher value;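 active = calcium response B-score plate-corrected fluorescence ratio at least 3 library SD, with starting fluorescence B-score inside 5 SD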
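Test system: HEK293 cells stably expressing human MrgX1 receptor; Input: fifteen thousand cells per well; Dosing: compound delivered in addition one of three; Schedule: overnight seeding, then 1 h dark dye loading; Technique: Fluo-4 NW calcium fluorescence; Measure: B-scored fluorescence response ratio; Controls: positive and negative controls per plate.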
Hep lipid drop = inhibitors of hepatocyte lipid droplet formation, primary screen, imaging, high-throughput imaging, BODIPY stain; AID 1656, 2009; inhibition, % at 6.5 µM; 0.4% of 240,000 active; AML12 mouse hepatocytes, oleate lipid droplets;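 active = lipid droplet intensity inhibited by at least 50%, with more than 500 cells counted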
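Technique: fluorescence imaging, 20x objective, two fields per well / Assay system: AML12 hepatocytes (mouse) / Measure: % inhibition of lipid droplet signal / Doses: 6.5 µM single-point dosing / Incubation: overnight exposure / Reagent: 100 µM oleic acid challenge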
RGS4 pot = RGS4 potentiators or activators, primary screen, cell-based, HEK293 M3R inducible RGS4, calcium flux | carbachol calcium flux Fluo4; stronger effect = lower value | B-score at 10 µM | 0.92% of 310,000 active | AID 463111, 2010;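 active = B-score of the integrated calcium signal more than 4 SD below the library mean, with starting fluorescence not abnormally high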;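 also: negative B-score means reduced calcium response which marks RGS4 activation or potentiation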
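Detection: kinetic calcium fluorescence imaging with Fluo4-AM dye, 2 µM / Material: HEK293 cells with stable M3R and inducible RGS4 / Schedule: recording 10 s baseline at 1 Hz, 100 s post-agonist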
MrgX1 antagonist = antagonists of human MrgX1 receptor, primary screen, HEK293 cells, Fluo-4 calcium flux | Mas-related G-protein coupled receptor member X1 (Homo sapiens), Q96LB2 | BAM8-22 antagonism; stronger effect = lower value | B-score at 10 µM | 1.3% of 310,000 active | AID 588676, 2011;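 active = calcium-response B-score plate-corrected more than 3 library SD below zero, starting fluorescence within 5 deviations, no agonist response on first addition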;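 also: peak minus trough fluorescence over baseline after final BAM8-22 challenge near maximal dose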
RGS4 inh = RGS4 inhibitors, primary screen, cell-based, HEK293 M3R inducible RGS4, calcium flux; Regulator of G-protein signaling 4 (Homo sapiens), P49798; Fluo-4 calcium flux; stronger effect = higher value; triggered by carbachol at its EC20; B-score at 10 µM; 0.45% of 310,000 active;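 active = B-score, a plate-corrected calcium signal, over three deviations above library mean, with baseline fluorescence within five deviations of library mean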;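 also: RGS4 expression induced by doxycycline in cells with stable M3 receptor; B-score is computed from the integrated fluorescence ratio over baseline after carbachol; higher B-score means a larger calcium signal and so more RGS4 inhibition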
Target sequence (P49798 whole entry, looked up): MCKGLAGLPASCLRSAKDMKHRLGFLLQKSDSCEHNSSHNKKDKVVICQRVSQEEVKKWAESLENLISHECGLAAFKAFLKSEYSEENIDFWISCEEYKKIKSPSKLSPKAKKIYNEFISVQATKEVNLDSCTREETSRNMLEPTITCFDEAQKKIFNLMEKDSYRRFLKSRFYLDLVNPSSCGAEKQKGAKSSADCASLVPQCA
Hep lipid conf = hepatocyte lipid droplet accumulation inhibitors, confirmation, imaging, AML12 mouse hepatocytes, single concentration, high-content. shares compounds with Hep lipid drop. BODIPY lipid droplet imaging; droplets induced with 100 µM oleic acid. inhibition, % at 5.2 µM. 65% of 870 active;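 active = inhibition of lipid droplet metric at least 50%, with more than 300 cells in each of four replicates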
AML12 tox img = AML12 hepatocyte cytotoxicity, counter-screen for hepatic lipid droplet formation project, imaging, DAPI nuclear morphology imaging | AID 463200, 2010 | AML12 mouse hepatocytes; stronger effect = higher value; cells fed 100 µM oleate overnight | 3% of 870 active | z-score at 5 µM | shares compounds with Hep lipid drop; in the data active = z-score above about 6.3;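 also: compound exposure lasted overnight at 37 °C before fixation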
AML12 tox ATP = AML12 hepatocyte cytotoxicity, confirmation, cytotoxicity control for hepatic lipid droplet formation project, cell-based, single concentration. cytotoxicity, % at 50 µM. AML12 mouse hepatocyte viability, ATP luminescence; cells loaded with 100 µM oleic acid. 530 tested, under 10 active. shares compounds with Hep lipid drop;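 active = cytotoxicity above 50% in each of four replicates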;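 also: compound exposure lasted overnight at 37 °C before the ATP read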
Of the large screens only hits and unclear results are named; the others gave an inactive call (follow-up assays come after a bar, where shown). Sampled rows, rich in hits. Any-hit rate of the full collection: about 3.8%.

CCOc1ccccc1N1CCN(C(=O)NCc2ccc(C)cc2)CC1	Hep lipid drop 65 | Hep lipid conf inactive | AML12 tox img inactive | AML12 tox ATP inactive
O=C(NCCc1csc(-c2cccnc2)n1)c1ccc(Cl)cc1	none
CCO[C@@H]1OC(C(=O)N2CCN(Cc3ccccc3)CC2)=C[C@H](c2coc3ccccc3c2=O)[C@H]1CCCO	none
COCCn1cnc2c(c1=O)c1nc3ccccc3nc1n2/N=C/c1ccc(OC)c(OC)c1	Hep lipid drop 53 | Hep lipid conf inactive | AML12 tox img inactive
CCc1nnc(NC(=O)c2cc(C)nc3ccccc23)s1	none
CCn1cc(C(=O)N[C@@H](CCSC)C(=O)NCCN2CCOCC2)c(=O)c2cc3c(cc21)OCO3	none
O=C(NCc1ccco1)c1ccc(CNc2c(N3CCCCC3)c(=O)c2=O)cc1	none
Cc1nn2c3c(cnc2c1-c1ccccc1)C(=O)CC(c1ccco1)C3 (configuration not stated)	none (no result: Hep lipid drop)
CCN(CC)CCC(C)OC(=O)c1ccc(O)cc1O (configuration not stated)	none
O=C(/C=C/c1ccc(Cl)cc1)NC(=S)Nc1ccc(NC(=O)c2ccco2)cc1	Hep lipid drop 57 | Hep lipid conf inactive | AML12 tox img inactive
Cc1cc(NC(=O)c2sccc2C)n(-c2nc3ccccc3[nH]2)n1	Hep lipid drop 60 | Hep lipid conf 83 | AML12 tox img inactive | AML12 tox ATP inactive
CCCCOc1ccc(C(=O)Nc2cc(C)c(OCC(=O)N3CCOCC3)c(C)c2)cc1	Hep lipid drop 93 | Hep lipid conf 96 | AML12 tox img inactive | AML12 tox ATP inactive
O=C(CSC1=NC2(CCCCCC2)N=C1c1ccccc1)Nc1ccc2c(c1)OCCO2	Hep lipid drop 59 | Hep lipid conf 69 | AML12 tox img inactive | AML12 tox ATP inactive
CC(/C=C1\SC(=S)N(C(C(=O)O)C(C)C)C1=O)=C\c1ccccc1 (configuration not stated)	none
c1ccc2c(c1)CCCC2C1=NCCN1 (configuration not stated)	Hep lipid drop 53 | Hep lipid conf inactive | AML12 tox img inactive
CCN1CCN(Cc2ccc(NC(=O)c3ccc(C)c(NC(=O)C(=O)c4c[nH]c5ccccc45)c3)cc2C(F)(F)F)CC1	Hep lipid drop 63, RGS4 pot -8.8 | Hep lipid conf inactive | AML12 tox img 6.3
COc1ccc(CCNC(=O)[C@H](C)N2C(=O)N3CCc4c([nH]c5ccccc45)[C@@]3(C)C2=O)cc1OC	Hep lipid drop 87 | Hep lipid conf 102 | AML12 tox img inactive | AML12 tox ATP inactive
Cc1ccc(C(=O)OCC(=O)Nc2sc3c(c2C#N)CCCCC3)cc1NC(=O)c1ccco1	none (no result: Hep lipid drop)
CCc1nc2ccccc2c(C(=O)OCC(=O)NCc2ccc3c(c2)OCO3)c1C	Hep lipid drop 79 | Hep lipid conf 92 | AML12 tox img inactive | AML12 tox ATP inactive
O=c1ccc(-c2ccc(S(=O)(=O)N3CCN(c4cccc(Cl)c4)CC3)o2)n[nH]1	none
CC(OC(=O)CC1CCCC1)C(=O)Nc1ccc(S(N)(=O)=O)cc1 (configuration not stated)	none (no result: Hep lipid drop)
COc1cccc(/C=C/C(=O)NCCc2ccc(OC)c(OC)c2)c1	Hep lipid drop 54 | Hep lipid conf inactive | AML12 tox img inactive
CCOc1ccc(CCNC(=O)COC(=O)c2c(C)nn(-c3ccccc3)c2C)cc1OCC	Hep lipid drop 86 | Hep lipid conf 110 | AML12 tox img inactive | AML12 tox ATP inactive
